The target of assay [1] is T1, Short transient receptor potential channel 3 (Homo sapiens) (UniProt Q13507).
T1 sequence (whole entry): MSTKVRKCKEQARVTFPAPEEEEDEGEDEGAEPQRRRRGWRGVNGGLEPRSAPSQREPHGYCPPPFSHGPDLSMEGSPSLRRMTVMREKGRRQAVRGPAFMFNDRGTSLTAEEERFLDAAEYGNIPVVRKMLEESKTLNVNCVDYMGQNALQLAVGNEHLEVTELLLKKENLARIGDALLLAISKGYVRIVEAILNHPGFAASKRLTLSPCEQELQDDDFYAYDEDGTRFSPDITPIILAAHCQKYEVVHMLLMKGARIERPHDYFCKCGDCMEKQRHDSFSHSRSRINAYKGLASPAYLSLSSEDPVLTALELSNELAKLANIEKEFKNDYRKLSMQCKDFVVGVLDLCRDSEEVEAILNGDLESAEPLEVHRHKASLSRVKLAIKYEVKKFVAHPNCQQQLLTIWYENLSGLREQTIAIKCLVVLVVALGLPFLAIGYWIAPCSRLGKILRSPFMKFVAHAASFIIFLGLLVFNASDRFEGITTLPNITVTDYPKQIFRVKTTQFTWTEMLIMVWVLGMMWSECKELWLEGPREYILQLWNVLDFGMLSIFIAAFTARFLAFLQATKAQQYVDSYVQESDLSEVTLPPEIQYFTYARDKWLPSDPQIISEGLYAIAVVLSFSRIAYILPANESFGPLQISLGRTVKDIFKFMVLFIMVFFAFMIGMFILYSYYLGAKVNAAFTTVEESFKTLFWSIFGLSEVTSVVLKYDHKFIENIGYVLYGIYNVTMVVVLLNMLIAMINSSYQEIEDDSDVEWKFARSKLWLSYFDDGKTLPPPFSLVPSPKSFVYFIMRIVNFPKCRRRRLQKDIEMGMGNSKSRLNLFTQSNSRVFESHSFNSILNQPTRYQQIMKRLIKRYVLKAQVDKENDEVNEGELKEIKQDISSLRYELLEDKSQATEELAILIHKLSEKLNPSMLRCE
As to the kind of experiment: Agonist activity at human TRPC3 expressed in HEK293 cells assessed as induction of membrane depolarization measured for 2.5 mins in presence of 2 mM Ca2+ by FLIPR membrane potential dye-based fluorescence assay. Type of assay: cell-based. In a few lines:
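HEK293 cells stably expressing human TRPC3, run on a FlexStation at 32 °C. Loaded with FMP dye, or Fluo-type Ca2+ dye with 2 mM probenecid. Extracellular NaCl/HEPES saline, pH 7.4, with 2 mM Ca2+ (standard) or 0.5 mM Ca2+. Read as F/F0. In 0.5 mM Ca2+, FMP EC50 from a Hill fit, n = 6.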

Assay [2] concerns the target T2, Short transient receptor potential channel 3 (Rattus norvegicus) (UniProt Q9JMI9).
T2 sequence (whole entry): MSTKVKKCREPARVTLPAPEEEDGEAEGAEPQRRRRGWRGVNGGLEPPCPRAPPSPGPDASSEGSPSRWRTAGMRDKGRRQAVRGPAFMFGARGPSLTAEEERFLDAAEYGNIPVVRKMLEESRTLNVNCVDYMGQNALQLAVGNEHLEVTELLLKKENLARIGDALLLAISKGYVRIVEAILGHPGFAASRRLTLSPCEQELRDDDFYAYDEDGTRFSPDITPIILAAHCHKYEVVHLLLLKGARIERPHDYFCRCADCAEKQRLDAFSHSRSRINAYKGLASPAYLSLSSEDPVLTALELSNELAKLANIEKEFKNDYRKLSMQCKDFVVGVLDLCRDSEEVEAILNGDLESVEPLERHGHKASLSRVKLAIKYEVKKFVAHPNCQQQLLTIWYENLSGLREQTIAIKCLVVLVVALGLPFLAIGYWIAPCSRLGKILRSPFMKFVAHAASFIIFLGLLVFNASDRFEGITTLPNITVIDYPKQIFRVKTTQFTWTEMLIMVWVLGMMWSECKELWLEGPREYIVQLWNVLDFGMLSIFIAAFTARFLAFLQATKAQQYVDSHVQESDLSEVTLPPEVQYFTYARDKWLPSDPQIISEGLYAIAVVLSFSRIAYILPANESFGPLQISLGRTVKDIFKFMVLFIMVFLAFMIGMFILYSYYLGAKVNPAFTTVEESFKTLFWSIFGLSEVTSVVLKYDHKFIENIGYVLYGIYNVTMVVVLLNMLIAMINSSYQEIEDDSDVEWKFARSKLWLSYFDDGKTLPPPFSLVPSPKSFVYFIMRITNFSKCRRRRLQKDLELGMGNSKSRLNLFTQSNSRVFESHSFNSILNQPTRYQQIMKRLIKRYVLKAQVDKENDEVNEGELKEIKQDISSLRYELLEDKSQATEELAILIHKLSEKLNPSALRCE
Nature of the assay: Agonist activity at TRPC3 in rat primary glomerular mesangial cells assessed as increase in intracellular calcium level at 1 uM in presence of TRPC inhibitor […] by Fluo4-AM dye-based fluorescence assay. Type of assay: cell-based. In a few lines: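 Rat glomerular mesangial cells, isolated by graded sieving from male Sprague–Dawley rats, collagenase-digested, cultured in RPMI 1640 with 17% FBS. Grown overnight on coverslips, then loaded with 10 μM Fluo4-AM and 0.02% pluronic F-127 for 1 h at 37 °C in 1 mM Ca2+ saline, pH 7.4. Compound at 1 μM. Confocal imaging, ex 488/em 515 nm, read as F/F0. For the 2-APB condition, 30 μM 2-APB for 2 min beforehand and kept during compound application.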

Active and inactive are the calls of the source. The calls are words filed in the database; no cut-off is given here.

`CCOC(=O)N1CCC(c2cc(O)n3nc(C)c(-c4ccc(F)cc4)c3n2)CC1`: in assay [1], the result was inactive.
On to `Cc1nn2c(O)cc(C3CCN(C(=O)OCc4ccccc4)CC3)nc2c1-c1ccc(F)cc1`, for which the outcome in assay [2] was inactive.
